M1 agonist = M1 muscarinic receptor agonists, primary screen, CHO-M1 cells, Fluo-4 calcium, agonist mode. Muscarinic acetylcholine receptor M1. Fluo-4 calcium fluorescence; active compounds read high. B-score at 10 µM. 3% of 64,000 active;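 active = fluorescence rise, raw or as B-score row- and column-corrected plate score, outside the 99.7% band of its plate's samples, either direction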
Htt clearance = clearance of mutant huntingtin inclusions, primary screen, imaging, HeLa Exon1htt(103Q)mCFP, confocal imaging | aggregate imaging; zero = plate's median compound well | inhibition, % at 1.5 µM | 0.42% of 47,000 active | AID 853, 2007;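 active = inhibition of aggregate fluorescence above about 70%, also judged a hit by eye on the cell image, limit read from the data, passing the limit was not always enough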;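 also: cells exposed to compound for three days before fixation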
M1 antagonist = antagonists of rat M1 muscarinic receptor | Muscarinic acetylcholine receptor M1 (Rattus norvegicus), P08482 | B-score at 10 µM | 3.4% of 64,000 active | AID 628, 2007 | CHO-M1 cells, Fluo-4 calcium, ACh EC80 antagonist mode; active compounds read low;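 active = calcium fluorescence response, raw or row-and-column corrected B-score, differing from the plate sample mean either way at a set confidence level, mostly lower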
D1 allo mod = D1 CRE-luciferase signal change, two-sided – cell-based, HEK293 D1, dopamine EC30, D1 allosteric modulator project, primary screen; dopamine EC30 potentiation; actives deviate in either direction; AID 641, 2007; D(1A) dopamine receptor (Homo sapiens), P21728; B-score at 10 µM; 5.9% of 58,000 active;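 active = luminescence count or its row- and column-corrected plate score outside the 99.7% band of the plate's sample wells, on either side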
Target sequence (P21728 whole entry, looked up): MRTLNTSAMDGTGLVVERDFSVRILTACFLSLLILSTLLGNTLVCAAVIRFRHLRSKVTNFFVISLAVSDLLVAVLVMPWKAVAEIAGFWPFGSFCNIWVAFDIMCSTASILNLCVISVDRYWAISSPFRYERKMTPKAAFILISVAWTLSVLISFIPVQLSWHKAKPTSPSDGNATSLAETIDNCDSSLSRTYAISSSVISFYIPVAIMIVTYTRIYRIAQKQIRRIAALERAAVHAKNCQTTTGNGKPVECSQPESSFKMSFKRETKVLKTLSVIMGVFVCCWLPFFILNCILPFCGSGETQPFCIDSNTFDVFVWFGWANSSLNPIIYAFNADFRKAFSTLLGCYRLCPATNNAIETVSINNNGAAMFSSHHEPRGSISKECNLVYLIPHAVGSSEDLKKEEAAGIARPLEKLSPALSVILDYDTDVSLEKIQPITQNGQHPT
SF-1 act = activators of human SF-1, primary screen, cell-based, CHO-K1, Gal4-SF-1 LBD, luciferase luminescence; CHO-K1 Gal4-SF-1 LBD luciferase reporter; % increase over DMSO SF-1-specific signal; activation, % at 10 µM; 1.9% of 65,000 active;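 active = activation above the mean activation of all tested compounds plus 3 SD, cut at about 50% in these data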
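Assay system: CHO-K1 cells co-transfected with Gal4 DBD–human SF-1 LBD, 5xGal4 luciferase reporter / Input: 4,000 cells per well / Incubation: 20 h compound exposure at 37 °C after 1 h cell settling / Detection: SteadyLite luciferase luminescence / Control set: DMSO negative control and −SF1 background wells / Replication: one test per compound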
RORa activator = activators of orphan receptor RORA, primary screen, cell-based, luminescence | Nuclear receptor ROR-alpha (Homo sapiens), P35398 | CHO-K1 Gal4-RORA LBD luciferase reporter; percent increase over mock-subtracted basal signal | activation, % at 10 µM | 1.5% of 65,000 active;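 active = activation above the mean of all tested compounds plus 3 SD, cut at about 49% in these data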
M1 antag confirm = rat M1 muscarinic receptor antagonists, confirmation, CHO cells, Fluo-4 calcium, duplicate | shares compounds with M1 antagonist | ACh EC80 antagonism; active compounds read low | calcium response (max-min fluorescence) at 10 µM | 43% of 1,700 active | AID 677, 2007;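 active = calcium response below the same-plate mean of wells given acetylcholine alone at its 80%-effect dose, minus 3 SD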
mGluR4 antag = human mGluR4 response to M1 antagonist hits, M1 allosteric modulator project, cell-based, antagonist mode, secondary assay 1. AID 678, 2007. 0.9% of 1,700 active. CHO-mGluR4 calcium flux, Fluo-4 fluorescence, glutamate EC80; active compounds read low. fluorescence response (max-min) at 10 µM. shares compounds with M1 antagonist;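 active = fluorescence response below the plate's average for near-maximal glutamate wells, less 3 SD of those wells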;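 also: raw unnormalized fluorescence span taken in the window right after glutamate addition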
Of the large screens only hits and unclear results are named; the others gave an inactive call (follow-up assays come after a bar, where shown). This is a sample that favours compounds with a hit; in the whole collection about 11% have one here.

Cc1sc2nc3ccc(N4CCCCC4)nn3c(=O)c2c1C	M1 antagonist -2.3 | M1 antag confirm inactive | mGluR4 antag inactive
O=C1c2ccccc2C(=O)N1c1ccc(S(=O)(=O)N2CCN(c3ccccc3)CC2)cc1	none (no result: Htt clearance)
Nc1c(-c2ccc(Cl)cc2)nnn1-c1ccccc1	M1 antagonist -3.2, SF-1 act 61, RORa activator 87 | M1 antag confirm inactive | mGluR4 antag inactive
Cn1c(SCC(=O)N2CCCCC2)nc2c([nH]c3ccccc32)c1=O	M1 antagonist -3.5 (no result: Htt clearance) | M1 antag confirm 443 | mGluR4 antag inactive
Cc1ccc(C(C(=O)NC2CCCCC2)N2CCCC2)cc1 (stereo unspecified)	M1 antagonist -3.82 (no result: Htt clearance) | M1 antag confirm 461 | mGluR4 antag inactive
CCC(C)NC(=O)C1CCN(S(=O)(=O)c2ccc(OC)cc2)CC1 (stereo unspecified)	none (no result: M1 agonist, M1 antagonist, D1 allo mod, SF-1 act, RORa activator)
Cc1cc(OCCCCCNCCO)cc(C)c1Cl	M1 antagonist -3.82 (no result: Htt clearance, D1 allo mod) | M1 antag confirm inactive | mGluR4 antag inactive
CCc1nnc(NC2=NCCC2)s1	none (no result: Htt clearance)
CCCCN(CCCC)CCn1cnc2c([nH]c3ccc(OC)cc32)c1=O	none
CCOc1ccc(CCNC(=O)C2CCN(c3nnc(-n4cccc4)s3)CC2)cc1	none (no result: M1 agonist, M1 antagonist, D1 allo mod, SF-1 act, RORa activator)
OC(CN1CCCCC1)CN(c1ccccc1)c1ccccc1 (stereo unspecified)	M1 antagonist -22 | M1 antag confirm 78 | mGluR4 antag inactive
Cc1ccc(-c2n[nH]c3c2CCC3)cc1	none (no result: M1 agonist, M1 antagonist, D1 allo mod, SF-1 act, RORa activator)
COc1ccc(C(=O)NCCc2c[nH]c3ccccc23)cc1S(=O)(=O)N1CCOCC1	none
CCOC(=O)Nc1ccc2c(c1)N(C(=O)CN1CCN(C)CC1)c1ccccc1S2	M1 antagonist -13.1 | M1 antag confirm 46.3 | mGluR4 antag inactive
Cc1cc(C)c(S(=O)(=O)Nc2ccc(OCC(=O)O)cc2)c(C)c1	none (no result: D1 allo mod)
CCCSc1nc(N)c2c3c(sc2n1)CN(C)CC3	M1 antagonist -3.9 (no result: Htt clearance) | M1 antag confirm 485 | mGluR4 antag inactive
CCN(CC)CCCn1c(=S)[nH]c2ccc(Cl)cc2c1=O	M1 antagonist -1.4 | M1 antag confirm inactive | mGluR4 antag inactive
CC(C)(C)n1nnnc1C(c1ccccc1)N1CCc2ccccc2C1 (stereo unspecified)	M1 antagonist -12.1 | M1 antag confirm 368 | mGluR4 antag inactive
COc1ccc(S(=O)(=O)n2nc(C)cc2C)c(C)c1C	none (no result: M1 agonist, M1 antagonist, D1 allo mod, SF-1 act, RORa activator)
Clc1ccc(-c2nnc3sc(-c4ccc(Br)o4)nn23)c(Cl)c1	none (no result: Htt clearance)
Cc1cc(C)n(CC(=O)n2c3ccccc3c3ccccc32)n1	none (no result: M1 agonist, Htt clearance, M1 antagonist)
COc1ccc(-c2nnc(SCC(=O)c3[nH]c(C)c(C(C)=O)c3C)o2)cc1	none
Cc1ccc(S(=O)(=O)N2CCOCC2)cc1C(=O)Nc1nc(-c2cccnc2)cs1	none
CCC1(C)Cc2ccccc2/C(=C/C(=O)N2CCCCC2)N1 (stereo unspecified)	M1 antagonist -2.7 | M1 antag confirm 18 | mGluR4 antag inactive
c1ccc2c(-n3cccn3)cccc2c1	none (no result: Htt clearance)
CCC(=O)Nc1sc2c(c1C#N)CC(C)(CC)OC2 (stereo unspecified)	none (no result: M1 agonist, M1 antagonist, D1 allo mod, SF-1 act, RORa activator)
Cc1nc(C)n(C(C)CC(=O)O)n1 (stereo unspecified)	none (no result: Htt clearance)
Cc1ccc(C)c(OCCCN2CCCC2)c1	M1 antagonist -3.04 (no result: Htt clearance) | M1 antag confirm 511 | mGluR4 antag inactive
Cc1cc(C(=O)OCC(=O)N2CCN(c3ccccc3)CC2)c2ccccc2n1	none
CSc1nnc(-c2ccc(F)cc2)o1	none
CCCc1[nH]nc2c1C(c1ccncc1)C(C#N)=C(N)O2 (stereo unspecified)	M1 antagonist -3.7 | M1 antag confirm inactive | mGluR4 antag inactive
CCn1cc(C(=O)NCCCN2CC(C)CC(C)C2)c2cc(OC)c(OC)cc2c1=O (stereo unspecified)	M1 antagonist -1.79 (no result: D1 allo mod) | M1 antag confirm inactive | mGluR4 antag inactive
O=C(c1cccs1)c1cn(CC(=O)N2CCc3ccccc3C2)c2ccccc12	M1 antagonist -7.2 | M1 antag confirm inactive | mGluR4 antag inactive
CC1CCCCN1C(=O)COC(=O)c1n[nH]c2ccccc12 (stereo unspecified)	none (no result: M1 agonist, M1 antagonist, D1 allo mod, SF-1 act, RORa activator)
CN1CCN(c2ccccc2NC(=O)COc2ccc(Br)cc2)CC1	none (no result: M1 agonist, M1 antagonist, D1 allo mod, SF-1 act, RORa activator)
Nc1nc(NC(=O)c2cccc(S(=O)(=O)N3CCCCCC3)c2)nc(-c2ccccc2)n1	none (no result: Htt clearance, D1 allo mod)
CC(C)c1ccc(N2C(=O)[C@@H]3Cc4ccccc4CN3C2=O)cc1	M1 antagonist -1.3 | M1 antag confirm inactive | mGluR4 antag inactive
COc1ccc(-c2oc3ncn(CCN4CCOCC4)c(=N)c3c2-c2ccc(OC)cc2)cc1	M1 antagonist -11 | M1 antag confirm 261 | mGluR4 antag inactive
O=C(c1ccccc1)c1cnc(Nc2ccccc2Cl)s1	none (no result: M1 agonist, M1 antagonist, D1 allo mod, SF-1 act, RORa activator)
CCCCOc1ccc(CN2CCCCC2)cc1	M1 antagonist -5.1 (no result: Htt clearance) | M1 antag confirm 283 | mGluR4 antag inactive
COc1cc(S(=O)(=O)NCc2ccccc2)ccc1F	none (no result: Htt clearance)
COc1ccc2[nH]c(=O)c(CN(C)C(=O)COc3ccccc3)cc2c1	M1 antagonist -9 (no result: Htt clearance) | M1 antag confirm inactive | mGluR4 antag inactive
CCc1ccccc1OCc1nnc(N)s1	none (no result: Htt clearance, D1 allo mod)
COc1ccc(-n2c(COc3ccccc3)nnc2SCc2ccc(C#N)cc2)cc1	M1 antagonist -3.3 | M1 antag confirm inactive | mGluR4 antag inactive
CC(C)CC(NC(=O)C1CCC(C)CC1)C(=O)Nc1ccccn1 (stereo unspecified)	M1 antagonist -3.4 (no result: Htt clearance, D1 allo mod) | M1 antag confirm inactive | mGluR4 antag inactive
c1cn2cc(-c3ccc4c(c3)OCO4)nc2s1	none (no result: Htt clearance)
O=C(NCC1CCCO1)c1c(O)c2c([nH]c1=O)CCCC2 (stereo unspecified)	M1 antagonist -3.6 (no result: Htt clearance) | M1 antag confirm inactive | mGluR4 antag inactive
CCCCOc1ccc(C(=O)OC2CC(C)N(C)CC2C)cc1 (stereo unspecified)	M1 antagonist -13 (no result: Htt clearance, D1 allo mod) | M1 antag confirm 44 | mGluR4 antag inactive
Cc1ccc(N(CC(=O)Nc2ccc3c(c2)OCCO3)S(=O)(=O)c2c(C)noc2C)cc1	M1 antagonist -3.02 | M1 antag confirm inactive | mGluR4 antag inactive

From PubChem BioAssay
